NPY Y2 blocker – blocks the human neuropeptide Y Y2 receptor; inhibition, % at 2.7 µM; NPY-Y2 expressing cells, antagonist mode; AID 793; hit rate 0.99% among 140,000; P49146; in the data active means inhibition above about 17%
S1P4 ag – human S1P4 receptor agonism; O95977; S1P4-expressing cell line, agonist reporter assay; activation, % at 4.98 µM; hit rate 0.35% among 220,000; AID 1509; in the data active means activation above about 11%
Target sequence (O95977 whole entry, looked up): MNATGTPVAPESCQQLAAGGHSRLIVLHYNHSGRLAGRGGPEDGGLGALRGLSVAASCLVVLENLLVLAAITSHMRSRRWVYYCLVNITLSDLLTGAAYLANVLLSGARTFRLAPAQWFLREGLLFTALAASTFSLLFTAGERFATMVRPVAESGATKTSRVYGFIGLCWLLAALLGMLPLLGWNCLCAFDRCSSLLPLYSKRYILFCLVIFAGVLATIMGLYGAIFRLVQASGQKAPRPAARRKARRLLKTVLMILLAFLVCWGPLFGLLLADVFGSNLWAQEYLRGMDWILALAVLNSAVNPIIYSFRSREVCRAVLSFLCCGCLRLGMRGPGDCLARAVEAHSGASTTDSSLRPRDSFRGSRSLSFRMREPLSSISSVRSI
NPY-Y2 PAM-ag – potentiators or agonists of human neuropeptide Y receptor Y2 | activation, % at 3.6 µM | cells expressing NPY-Y2, potentiator/agonist read-out | hit rate 0.45% among 220,000 | AID 1359; in the data active means activation above about 27%;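 further: cells stimulated with NPY near EC25 plus isoproterenol at EC100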
S1P4 antag – antagonists of human S1P4 receptor. O95977. S1P4-expressing cells, antagonist mode, reporter read-out. inhibition, % at 4.98 µM. hit rate 0.26% among 220,000. AID 1510; in the data active means inhibition above about 29%
NPY1 pot ag – human NPY-Y1 potentiation or agonism, primary screen; P25929; NPY-Y1 expressing cells, potentiator/agonist activation; activation, % at 3.6 µM; hit rate 0.37% among 220,000; AID 1304; in the data active means activation above about 33%, passing the limit was not always enough;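 further: cells stimulated with NPY at EC10 then isoproterenol at EC100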
NPY-Y1 antag – antagonists of human neuropeptide Y receptor Y1; P25929; HEK293-CNG Y1 cells, membrane potential fluorescence; NPY at EC95, then isoproterenol; inhibition, % at 3.6 µM; hit rate 1% among 200,000; AID 1040;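 active means inhibition above the campaign mean inhibition of all tested compounds plus 3 SD, cut at about 20% in these data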
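Assay system: HEK293 cells with Y1 receptor plus CNG channel | Probe or stimulus: NPY (25 nM), isoproterenol (1 µM), Ro 20-1724 (25 µM) | Timing: Compound incubation 1 h at room temperature, readout 45 min post-stimulation | Measured by: Membrane-potential fluorescent dye readout | Benchmarks: High control isoproterenol alone, low control NPY with isoproterenol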
A number is an active result; 0 = inactive; - = no result given. Sampled rows, rich in hits. Any-hit rate of the full collection: about 2.4%.

SMILES	NPY Y2 blocker	S1P4 ag	NPY-Y2 PAM-ag	S1P4 antag	NPY1 pot ag	NPY-Y1 antag
Cc1ccc(Cn2c(=N)n(CC(O)c3ccco3)c3ccccc32)cc1 (configuration not stated)	23	0	0	0	0	0
Cc1cc(C)cc(NC(=O)CSc2ccc(-c3cccs3)nn2)c1	0	0	0	0	0	0
C/C(=N\OC(=O)Nc1ccccc1)c1cnn(-c2cc(C(F)(F)F)cc(C)n2)c1C	-	0	0	0	0	-
c1ccc(-c2ccccc2OCCCN2CCCCC2)cc1	18	0	0	0	0	28
Cc1ccnc(NC(=O)COc2ccc3oc4c(c3c2)CCCC4)c1	0	0	0	0	0	21
Cc1cccc(OCC(=O)O/N=C(\N)Cc2ccc(Cl)cc2)c1	23	0	0	0	0	0
COc1ccc(Cn2c(SCc3cc(C)ccc3C)nc3cc(OC)c(OC)cc3c2=N)cc1	55	0	0	0	0	47
Cc1cc(C)cc(Oc2nc(-c3ccccc3)cc(C)c2S(C)(=O)=O)c1	0	0	0	0	0	0
COc1ccccc1NS(=O)(=O)c1cc(NC(=S)Nc2cc(C)cc(C)c2)ccc1Cl	0	0	0	0	0	0
COc1ccccc1N=C(C)C1=C(O)CC(c2ccccc2)CC1=O (configuration not stated)	-	0	0	0	0	21
COc1ccc(N2C(=S)NC3CS(=O)(=O)CC32)cc1 (configuration not stated)	-	0	0	0	0	-
O=C(Nc1ccccc1N1CCN(c2ccc(F)cc2)CC1)c1ccccc1	29	0	0	0	0	49
C=CCn1c(SCc2c(C)noc2C)nc2sc(C)c(C)c2c1=O	17	0	0	0	0	21
CC(=O)NC(NC(=S)Nc1ccc(N=Nc2ccccc2)cc1)C(Cl)(Cl)Cl (configuration not stated)	0	0	0	0	46	0
Cc1oc(CC(C)C)cc1C(=O)NCCCC(=O)O	-	0	0	0	0	0
COc1ccccc1OCC(O)Cn1c(=N)n(Cc2ccccc2)c2ccccc21 (configuration not stated)	39	0	0	0	0	27
CCOC(=O)CC(NC(=O)c1cccc2c1C(=O)N(Cc1cccnc1)C2)c1ccc(OC(C)C)cc1 (configuration not stated)	-	0	0	0	0	0
Cc1sc2nc(SCC(=O)C(C)(C)C)n(Cc3ccco3)c(=O)c2c1C	18	0	0	0	0	29
N#C/C(=C/c1cn[nH]c1-c1ccc(Br)cc1)C(=O)O	-	0	0	0	0	0
O=C(N/N=C\CCc1ccccc1)c1ccco1	0	0	0	0	0	0
O=C(NCCCN1CCOCC1)C(=O)NCc1ccco1	-	0	0	0	0	0
CC(C)c1cc(C(=O)Nc2cccc(C(F)(F)F)c2)no1	0	0	0	0	0	0
O=C(O)CCC(=O)Nc1ccccc1Oc1ccccc1	-	0	0	0	0	0
CCN(CC)c1ccc(NC(=O)CN2CCN(S(=O)(=O)c3cc(Cl)ccc3OC)CC2)cc1	0	0	32.6	0	52.8	0
O=C(CCn1cccc(C(F)(F)F)c1=O)Nc1cccc(C(F)(F)F)c1	-	0	0	0	0	-
SMILES	NPY Y2 blocker	S1P4 ag	NPY-Y2 PAM-ag	S1P4 antag	NPY1 pot ag	NPY-Y1 antag
Cc1nc(-c2nnc(SCC(=O)Nc3ccc(Cl)cc3)n2C)cs1	-	0	0	0	0	-
CC(C)(C)c1ccc(OCC(O)CNC(=O)c2ccccc2C(=O)O)cc1 (configuration not stated)	0	0	0	0	0	0
N#Cc1cnn(-c2nc(SCc3ccccc3)nc3sc4c(c23)CCCC4)c1N	0	0	0	0	0	0
CC1(C)CC(=O)C2=C(C1)OC(N)=C(C#N)C2c1cn(-c2ccccc2)nc1-c1ccc(F)cc1 (configuration not stated)	0	0	65	0	68	0
O=C(c1ccc(-c2cc(Cl)ccc2Cl)o1)N1CCOCC1	-	0	0	0	0	20.3
ONC(=Nc1cccc(C(F)(F)F)c1)c1cccnc1	-	0	0	0	0	-
CCOC(=O)Cc1csc(NC(=O)CSc2nc(-c3ccccc3)c(C#N)c(=O)[nH]2)n1	-	0	0	0	0	21
Cc1nc(SCC(=O)NCc2ccco2)c2c3c(sc2n1)CCCC3	23.7	0	0	0	0	25.4
CC(C)Sc1ncc(S(=O)(=O)c2ccccc2)c(=O)[nH]1	-	0	0	0	0	0
CN(C1=C(NC(=O)c2ccc(Cl)cc2)C(=O)c2ccccc2C1=O)c1ccccc1	0	0	72	0	56	0
Cc1nn2c(-c3cccc(NC(=O)CSc4nc5ccccc5o4)c3)nnc2c2ccccc12	0	0	0	0	0	0
CCN(C(=O)CSc1nnc(-c2ccc(Cl)cc2)n1C)C1CCS(=O)(=O)C1 (configuration not stated)	-	0	0	0	0	0
Cc1ccccc1NC(=O)N1CCN(S(=O)(=O)c2ccccc2)CC1	-	0	0	0	0	0
O=C(CSc1nc(C2CC2)nc2sc3c(c12)CCCC3)NCc1ccco1	0	0	0	0	0	0
O=C(Cn1nnc2ccccc2c1=O)N[C@@H](Cc1ccccc1)C(=O)O	-	0	0	0	0	-
CC(=O)N1Cc2cc([N+](=O)[O-])ccc2Oc2ccccc21	-	0	0	0	0	0
Cc1cc(N2CCC(C(=O)NC3CC3)CC2)nc(-c2ccccc2)n1	0	0	0	0	0	0
Cn1c(C(=O)NCc2ccccn2)cc2c(=O)n(C)c3ccccc3c21	0	0	42	0	37	0
O=C(CSc1nnc2n(C3CCCC3)c(=O)c3ccccc3n12)N1CCCCCC1	0	0	86	0	92	0
CCOc1ccccc1CNC(=O)c1ccc(Sc2ccc(Cl)cc2)c(NC(C)=O)c1	0	0	0	0	0	0
C/C(Cn1nnc([N+](=O)[O-])n1)=N\NC(=O)c1ccccc1O	-	0	0	0	0	-
CCOc1nc(-c2ccccc2O)nc2ccccc12	0	0	0	0	0	0
COc1ccc(-c2noc(COc3ccc4c(c3)OCO4)n2)cc1OC	0	0	0	0	0	26.0
CCc1ccc2c(c1)C(c1ccc([N+](=O)[O-])cc1)=NNC(c1ccc(Br)cc1)=N2	0	0	0	0	0	0
Cc1ccc2c(c1)C(c1ccc([N+](=O)[O-])cc1)=NNC(c1ccc(Br)cc1)=N2	17.4	0	0	0	0	25.1
Cc1ccc(N=C2SC(C(=O)Nc3ccc(OC(F)(F)F)cc3)C(N)=C2C(=O)Nc2c(C)cc(C)cc2C)cc1 (configuration not stated)	0	0	37	0	0	0
CC/C(=N\Nc1ccccc1[N+](=O)[O-])c1ccc(O)cc1	-	0	46.8	0	74.1	0
CCOc1ccccc1CN(CCc1ccc2c(c1)OCO2)Cc1ccccn1	0	0	0	0	0	30.0
